Measured values of several laboratories.
Lines come from different studies, so protocols differ.
Organism: Staphylococcus aureus
Read-out: microbial growth

SMILES	test	system	conditions	MIC
Cc1[nH]c(C(=O)Nc2ccc(C(=O)NCC(=O)O)cc2N2CCNCC2)c(Cl)c1Cl.Cl	broth dilution	ATCC29213	–	> 32 µg/mL
O=C(O)c1cn(C2CC2)c2cc(N3CCNCC3)c(F)cc2c1=O	–	MTCC96	24 h	0.12 µg/mL
CC(O)CSc1nnc(-c2cc3c(ccc4ccccc43)o2)n1-c1ccccc1 (stereo not drawn)	–	–	–	10000 µg/mL
C=C/C=C(\C)CC[C@H]1C[C@H](O)CC(=O)O1	broth dilution	ATCC6538P	–	256 µg/mL
CO[C@@H]1[C@@H](OC(N)=O)[C@@H](O)[C@H](Oc2ccc3c(O)c(NC(=O)c4ccc(O)c(CC=C(C)C)c4)c(=O)oc3c2C)OC1(C)C	broth dilution	ATCC29213	–	0.25 µg/mL
CC(O)CSc1nnc(COc2ccc(Cl)cc2Br)n1-c1ccccc1 (stereo not drawn)	–	–	–	12000 µg/mL
CC(C)=CCCC(C)=CC1c2c(C)nn(-c3ccccc3)c2NN1C(=O)c1ccncc1 (stereo not drawn)	–	MTCC96	24 h	> 100 µg/mL
CC(C)(C)OC(=O)N[C@@H]1CCN(c2cc(C(=O)NCC(=O)O)ccc2NC(=O)c2cc(Br)c(Br)[nH]2)C1	broth dilution	ATCC29213	–	> 32 µg/mL
O=C(OC[C@H]1O[C@@H](OC(=O)c2cc(O)c(O)c(O)c2)[C@H](OC(=O)c2cc(O)c(O)c(O)c2)[C@@H](OC(=O)c2cc(O)c(O)c(O)c2)[C@@H]1OC(=O)c1cc(O)c(O)c(O)c1)c1cc(O)c(O)c(O)c1	broth dilution	–	16 h	100 µg/mL
Cc1[nH]c(C(=O)Nc2ccc(C(=O)NCC(=O)O)cc2N2CC[C@H](NC(=O)OC(C)(C)C)C2)c(Cl)c1Cl	broth dilution	ATCC29213	–	> 32 µg/mL
COc1cc(Cc2cnc(N)nc2N)cc(OC)c1OC	broth dilution	FDA209	–	16 µg/mL
CN[C@@H]1[C@@H](O[C@H]2O[C@H](CO)[C@@H](N)[C@H](O)[C@H]2O)OC2C[C@@H](N)[C@@H](O[C@H]3[C@H](O)[C@@H](O)[C@H](N)C[C@@H]3N)OC2[C@@H]1O (stereo partly drawn)	–	–	24 h	1.25 to 2.5 µM
CC1CCC(C(C)C)C(OC(=O)C=Cc2ccc(O)c(O)c2)C1 (stereo not drawn)	broth dilution	FDA209	–	4 µg/mL
O=C(O)[C@H]1O[C@@H](Oc2c(-c3ccc(O)c(O)c3)oc3cc(O)cc(O)c3c2=O)[C@H](O)[C@@H](O)[C@@H]1O	broth dilution	–	16 h	> 250 µg/mL
CC1(C)S[C@@H]2[C@H](NC(=O)[C@H](N)c3ccccc3)C(=O)N2[C@H]1C(=O)O	broth dilution	FDA209	–	4 µg/mL
Cc1nn(-c2ccccc2)c2c1C(c1c[nH]c3ccccc13)N(C(=O)c1ccncc1)N2 (stereo not drawn)	–	MTCC96	24 h	> 100 µg/mL
CC(C)NCC(COc1cccc2ccccc12)OC(=O)C=Cc1ccc(O)c(O)c1 (stereo not drawn)	broth dilution	FDA209	–	32 µg/mL
Cl.N[C@H]1CCN(c2cc(C(=O)NCC(=O)O)ccc2NC(=O)c2cc(Br)c(Br)[nH]2)C1	broth dilution	ATCC29213	–	> 32 µg/mL
